Reference: article PMC4050360 (Results in Pharma Sciences, 2014)
Values after ≈ are worked out from the molar mass of the structure shown.

Tests used:
[1] = ref 41 (Scifinder); cited from earlier work
[2] = In vivo pharmacokinetic study, intravenous emulsion; parameters: species or system female Sprague Dawley rats; details: rat
How it was run: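 Female Sprague Dawley rats (248–276 g; n = 6/group) received a tail-vein dose molar equivalent to 5 mg aripiprazole/kg. Vehicle: submicron emulsion (20% w/w MCT oil, 1.2% lecithin, 2% glycerol, water; 1 mg aripiprazole-equivalent/mL). K-EDTA blood was sampled at 5, 15, 30 min and 1–24 h. Acidified-acetonitrile plasma extracts with d8 internal standard were analysed by positive-ESI MRM. Two-compartment fit; trapezoidal AUC extrapolated to infinity; mean ± SEM.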

[3] = cited from earlier work
[4] = female, Sprague Dawley, plasma, iv, 5 mg/kg

O=C1CCc2ccccc2N1 [3,4-dihydro-2(1H)-quinolinone]
Estimated pKa [1]: 14.6

O=C1CCc2ccc(OCCCCN3CCN(c4cccc(Cl)c4Cl)CC3)cc2N1 [aripiprazole]
clearance ([2]; female, Sprague Dawley, plasma, iv, 5 mg aripiprazole/kg (molar equivalent)): 22.8 mL/min/kg | Vd [2, 4]: 8.16 ± 0.75 L/kg | half-life [2, 4]: ~4.2 h | AUC0?8 ([2]; i.v., molar equivalent to 5 mg aripiprazole/kg, n = 6, mean ± SEM): 8176 ± 2647 nmol?h/L | solubility in water [3]: 9 µM (≈ 4.04 µg/mL)
